System: MS2 coat protein
Experiment: apparent Kd, MS2 coat protein; higher = weaker binding; RNA-MaP array; FMN 200 µM where present
Summary of the method: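 Two titrations, one without ligand and one with constant ligand, were run with SNAP-549-labelled MS2 coat protein from 0.7 or 1.5 nM, doubling to 3 µM. The targets were designs transcribed by stalled E. coli RNA polymerase on Illumina sequencing-chip clusters, in 100 mM Tris-HCl pH 7.5, 80 mM KCl, 4 mM MgCl2, BSA, DTT, yeast tRNA and Tween-20. The apparent Kd is the median of filtered per-cluster binding-curve fits, with green signal normalised to red-channel RNA signal and control-cluster median Fmax.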

[1] = designed as: OFF switch for flavin mononucleotide, no ligand
[2] = ligand present: flavin mononucleotide, designed as: OFF switch for flavin mononucleotide
[3] = designed as: ON switch for flavin mononucleotide, no ligand
[4] = ligand present: flavin mononucleotide, designed as: ON switch for flavin mononucleotide

| Sequence | apparent Kd [1] [nM] | apparent Kd [2] [nM] | apparent Kd [3] [nM] | apparent Kd [4] [nM] |
| --- | --- | --- | --- | --- |
| UUAAUGUGAGGAUAUCAGGUGUGCUAGAGAACUGGUACAUCUGAGAAGGCACAUGAGGAUCACCCAUGUUCUUC | 42.8 | 197 |  |  |
| CAGUCUACAGGAUAUACAUGAGGAUCACCCAUGUAAAUUCACUUUCAGUAGUCUACAUGUAGAAGGGUAGACUG | 21.3 | 40.3 |  |  |
| GGUUGUCAUAGUCAUCCUUUCCGUACAUGAGGAUCACCCAUGUAGGAUAUGCUGCUCUCGGUGUGGCAGAAGGGCGUGUGUCUU | 17.8 | 18.9 |  |  |
| UAAACGUUCUAGAAGGUGCAUUUGUUAAACAAGCAAGGAUAUAGACAUGAGGAUCACCCAUGUCUAUUAGACAUCGGCCUACUU | 5.75 | 5.39 |  |  |
| UUUUUGUGAGGAUAUCAGUAGUAGAACAAUAGUACUACUACUGAGAAGGCACAUGAGGAUCACCCAUGUUCCUC | 58.1 | 325 |  |  |
| GUUGGCGUAGAAGGAUAUUGGUGAUGCGUCUUGUACAUGAGGAUCACCCAUGUCACUCUGCACGCCGAGAAGGUCUGCAAAUGG |  |  | 110 | 87.6 |
| AACAGUACAGGAUAUACAUGAGGAUCACCCAUGUGAGACUUAAGUGGCGUACCACAAAGUAGAAGGGUACUGGA | 94.7 | 545 |  |  |
| GCGCAUGUCACAGGAUAUCCCAUAGUGUACAUGAGGAUCACCCAUGUACUGCAAUGCAGACACAAGGAGAAGGGUGAGACUCGU |  |  | 84.8 | 96.7 |
| UUGCUACAUGAGGAUCACCCAUGUCAGGAUAUAGUGCAUAGCGUGGAAGCUCUGUCGAUUAGAAGGGACUGUCU | 25.2 | 27.4 |  |  |
| AGUUGGCGAGGAUAUACAUGAGGAUCACCCAUGUGAGAGAAUAAAGUGAGGAAGAAAAGUAGAAGGCGCUGACA | 47.8 | 154 |  |  |
| AUCAUGUGAGGAUAUGUGAUCAACCUUCUAUAUAGAUGAUGACAGAAGGCACAUGAGGAUCACCCAUGUAGAUC | 90.7 | 21.8 |  |  |
| AAAAGUUCAGGAUAUACAUGAGGAUCACCCAUGUAGAAAGGAAGUGUAAAAAAAAAGUGUAGAAGGGAGCAUGA | 31.7 | 29.1 |  |  |
| AGAUAGUCAGGAUAUACGUGGAUGGAACACUUAUUUCCACUACAUGAGGAUCACCCAUGUAGAAGGGACUAUCA | 17.8 | 17.8 |  |  |
| AAUUGAAACGUAGGAUAUCGCAAAGAUCUAGAACGAGAAGGACGUACAUGAGGAUCACCCAUGUUAAAUGGUGAAGAUUAGAUG | 768 | 916 |  |  |
| CGUAGGAUCCAGAAGGCAUGAAACAUGAGGAUCACCCAUGUAAAAGACAUGAGGAUAUGGAUCCUACGAAAAGUGCGAAAGCAC |  |  | 3.69 | 3.4 |
| GGUAAGAUGCAGAAGGUGUUAGCUAGAGCUACGACAUGAGGAUCACCCAUGUACUAGAAACAGUACAAGGAUAUGCAUCUUACC |  |  | 18.4 | 6.38 |
| GUAGCUAUCGCAGGAUAUCCUCAGCGGAAACGCACAUGAGGAUCACCCAUGUAAAUAAAUAAUUUGGAGAAGGGCGAUAGCUAC |  |  | 323 | 26.8 |
| GGUUGACAUGAGGAUCACCCAUGUGAGGAUAUCGGCUGGUACGUGUUGGCUGGCAUCUCGAGAAGGCACAUAGG | 170 | 58.4 |  |  |
| UACCUGAGGCUUUGCUUUAGGCUUACAUGAGGAUCACCCAUGUAGGAUAUGGUAGGCAAAGCUUACCAGAAGGACAUGGAAAUU | 19 | 66.6 |  |  |
| CGUCAUUACUCAGGAUAUGCACCAUACUUGAGGGCAGAAGGGAGUACAUGAGGAUCACCCAUGUACUAUGGGCGCCUAAGAGGU | 8.26 | 45.1 |  |  |
| GGUGCGAGUGUGAGGAUAUGCUGGUCGUAAGAUCAGCAGAAGGCACAUGAGGAUCACCCAUGUGAAAACGUACC | 22.3 | 145 |  |  |
| AAUAGUGGCGUAGGAUAUCUGCGUACAUGAGGAUCACCCAUGUCUCCCAGCCGCUGAGCUGGGACAGAGAAGGGCGACCGCAUA |  |  | 229 | 88.9 |
| AGUUUUGUACAUGAGGAUCACCCAUGUUAAUAUGUGGUAGUCAGAAGGCAUUGUUAGAGUAUAUAUGAGGAUAUGAUUAGUCAG |  |  | 58.3 | 27.9 |

— the EternaBench riboswitch data
